Results pooled from the literature.
Target: Mitogen-activated protein kinase 11 (MAPK11, Homo sapiens, UniProt Q15759)

Cn1c2c(Cl)c(Cl)ccc2c2cn[nH]c(=O)c21  ΔTm (thermal stability, DSF; 10 µM): 0.1 °C
Nc1ncnc2occ(-c3ccc(NC(=O)Nc4cc(C(F)(F)F)ccc4F)cc3)c12  remaining signal (cell-free assay, inhibitor; 20 µM): 0%
Cn1c(=O)n(-c2ccc(C(C)(C)C#N)cc2)c2c3cc(-c4cnc5ccccc5c4)ccc3ncc21  remaining activity (enzyme activity, inhibitor; 10 µM): 96%
CN1CC(Oc2cnc(C#N)cc2-c2ccn3nc(NC(=O)C4CC4)cc3c2)C1  inhibition (enzyme activity, inhibitor; 1 µM): 10%
CC(C)(C)C(=O)c1sc(NC2CCCCC2)nc1N  remaining activity (enzyme activity, inhibitor; 10 µM): 82%
C[S+]([O-])c1ccc(-c2nc(-c3ccncc3)c(-c3ccc(F)cc3)[nH]2)cc1 (stereo not shown)  remaining signal (cell-free assay; 0.5 µM): 68.9%
O=C(Nc1cnn(-c2csc(C(=O)NC3COC3)c2)c1)Nc1ccccc1Cl  remaining activity (enzyme activity, inhibitor; 5 µM): 101%
CCC1(CC)NC(=O)c2c(c3ccc(Cl)c(Cl)c3n2C)C1C#N (stereo not shown)  ΔTm (thermal stability, DSF; 10 µM): 0.1 °C
CS(=O)(=O)Nc1cccc(-c2csc(NC(=O)CSc3nc4nccnc4c(=O)n3CCc3ccccc3)n2)c1  inhibition (enzyme activity, inhibitor; 10 µM): 7%
c1ccc(CNc2nc(N3CCOc4ccccc43)nc3c2CCCC3)cc1  inhibition (target engagement in cells, inhibitor, chemoproteomics; 20 mM): -9.7%
Cc1cc(NC(=O)c2cccc(S(F)(F)(F)(F)F)c2)cc(-n2ccn3nc(-c4cccnc4)cc23)c1  remaining binding (cell-free assay, competition with immobilised ligand; 1 µM): 98.1%
COc1cc2ncnc(Nc3ccc(Oc4ccccc4)cc3C)c2cc1OC  inhibition (enzyme activity, inhibitor; 1 µM): 5%
CC(C)(O)c1cncc(-c2nc3ccc(F)cc3n2C2CC2)c1  remaining binding (cell-free assay, competition with immobilised ligand; 1 µM): 100%
CNCc1ccc(-c2cc(-c3nc(-c4ccc(S(=O)(=O)C(C)C)cc4)cnc3N)on2)cc1  inhibition (enzyme activity, inhibitor; 2 µM): 11%
O=C(NCCCC1CCCCC1)c1ccc(CNC(=O)c2cnn(-c3ccccc3)c2C(F)(F)F)cc1  remaining binding (cell-free assay, competition with immobilised ligand; 0.1 µM): 100%
Oc1cccc(-c2nc(N3CCOCC3)c3oc4ncccc4c3n2)c1  remaining signal (cell-free assay; 0.5 µM): 103%
CC1=C(C#N)C(c2ccc3c(c2)c(NC(=O)c2ccccc2C)nn3C)C(C#N)=C(C)N1  remaining binding (cell-free assay, competition with immobilised ligand; 1 µM): 100%
CCN1CCC2(CC1)NC(=O)c1c(c3ccc(Cl)c(Cl)c3n1C)C2C#N (racemic)  ΔTm (thermal stability, DSF; 10 µM): -0.3 °C
CC(=O)N1CCC(c2ccc(C(=O)NC(=N)N)cc2C(F)(F)F)CC1  remaining binding (cell-free assay, competition with immobilised ligand; 1 µM): 88%
CN1CCC2(CC1)NC(=O)c1c(c3ccc(Cl)c(Cl)c3n1C)C2C#N (racemic)  ΔTm (thermal stability, DSF; 10 µM): 0.4 °C
CN([C@@H]1CCc2c(CC(=O)O)c3ccccc3n2C1)S(=O)(=O)c1ccc(F)cc1  remaining binding (cell-free assay, competition with immobilised ligand; 1 µM): 88%
CCN(CC)CCNC(=O)c1c(C)[nH]c(/C=C2\C(=O)Nc3ccc(F)cc32)c1C  inhibition (enzyme activity, inhibitor; 10 µM): 3%
